Measured values of several laboratories.
Target: Non-receptor tyrosine-protein kinase TNK1 (TNK1, Homo sapiens, UniProt Q13470)
Sequence (Q13470 1-666, as in one of the studies): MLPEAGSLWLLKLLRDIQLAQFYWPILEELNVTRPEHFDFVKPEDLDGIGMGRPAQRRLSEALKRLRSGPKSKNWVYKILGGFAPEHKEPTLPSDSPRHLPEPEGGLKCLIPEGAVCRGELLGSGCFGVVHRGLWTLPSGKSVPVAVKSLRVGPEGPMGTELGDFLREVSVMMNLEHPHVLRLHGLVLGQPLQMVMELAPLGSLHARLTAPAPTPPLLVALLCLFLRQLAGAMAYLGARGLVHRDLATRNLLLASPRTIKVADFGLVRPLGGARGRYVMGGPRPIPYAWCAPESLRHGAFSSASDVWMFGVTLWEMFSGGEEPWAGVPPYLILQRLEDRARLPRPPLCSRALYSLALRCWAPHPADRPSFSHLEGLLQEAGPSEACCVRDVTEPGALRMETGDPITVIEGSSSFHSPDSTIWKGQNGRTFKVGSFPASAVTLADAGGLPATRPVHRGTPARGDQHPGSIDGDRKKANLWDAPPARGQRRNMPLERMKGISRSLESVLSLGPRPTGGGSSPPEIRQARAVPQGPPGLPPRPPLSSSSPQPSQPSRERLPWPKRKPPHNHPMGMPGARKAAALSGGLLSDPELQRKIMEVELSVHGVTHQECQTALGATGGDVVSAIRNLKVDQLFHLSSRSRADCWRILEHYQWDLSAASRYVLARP

Nc1ncnc2occ(-c3ccc(NC(=O)Nc4cc(C(F)(F)F)ccc4F)cc3)c12  remaining signal (cell-free assay, inhibitor; 20 µM): 6.8%
c1nc2c(Nc3ccc4c(c3)OCCO4)nc(Nc3ccc4c(c3)OCCO4)nc2[nH]1  activity vs control (enzyme activity, inhibitor; 10 µM): 14%
CC(C)(O)[C@H]1CC[C@H](Nc2ccc3ncc(-c4cccc(C(F)(F)F)c4)n3n2)CC1  remaining activity (enzyme activity, inhibitor; 1 µM): 52.4%
Cc1sc(C(=O)NC2COC2)cc1-n1cc(NC(=O)Nc2c(F)cccc2Cl)cn1  remaining activity (enzyme activity, inhibitor; 10 µM): 105%
Cc1ccc(C(=O)Nc2ccc(CN3CCN(C)CC3)c(C(F)(F)F)c2)cc1C#Cc1cnc2cccnn12  remaining activity (enzyme activity, inhibitor; 23.5 nM): 13%
CC(=O)N1CCC(c2ccc(C(=O)NC(=N)N)cc2C(F)(F)F)CC1  remaining binding (cell-free assay, competition with immobilised ligand; 1 µM): 89%
O=C(Nc1cnn(-c2csc(C(=O)NC3COC3)c2)c1)Nc1ccccc1Cl  remaining activity (enzyme activity, inhibitor; 5 µM): 100%
CC/C(=N\NC(=O)NCc1cccc(O)c1)c1ccc(O)c(C)c1O  inhibition (enzyme activity, inhibitor; 0.1 µM): -1.1%
CC(C)(C)c1nc2c(s1)c1nc(N)ncc1c1ccc(NS(=O)(=O)c3c(F)cccc3F)c(F)c12  remaining activity (enzyme activity, inhibitor, radiometric; 1 µM): 82%
CCOC(=O)c1cc2cc(-c3cc(C(=O)NCc4ccc(C(=O)O)cc4)nn3C)ccc2[nH]1  remaining binding (cell-free assay, competition with immobilised ligand; 0.1 µM): 88%
